The record followed here is ChEMBL document CHEMBL1149572, “2-Aryl-N-acyl indole derivatives as liver X receptor (LXR) agonists” (Bioorg Med Chem Lett, 2007).

The structures appear in SMILES notation.

The target of test [1] is T1, Oxysterols receptor LXR-beta (Homo sapiens, UniProt P55055).
T1 sequence (P55055 whole entry): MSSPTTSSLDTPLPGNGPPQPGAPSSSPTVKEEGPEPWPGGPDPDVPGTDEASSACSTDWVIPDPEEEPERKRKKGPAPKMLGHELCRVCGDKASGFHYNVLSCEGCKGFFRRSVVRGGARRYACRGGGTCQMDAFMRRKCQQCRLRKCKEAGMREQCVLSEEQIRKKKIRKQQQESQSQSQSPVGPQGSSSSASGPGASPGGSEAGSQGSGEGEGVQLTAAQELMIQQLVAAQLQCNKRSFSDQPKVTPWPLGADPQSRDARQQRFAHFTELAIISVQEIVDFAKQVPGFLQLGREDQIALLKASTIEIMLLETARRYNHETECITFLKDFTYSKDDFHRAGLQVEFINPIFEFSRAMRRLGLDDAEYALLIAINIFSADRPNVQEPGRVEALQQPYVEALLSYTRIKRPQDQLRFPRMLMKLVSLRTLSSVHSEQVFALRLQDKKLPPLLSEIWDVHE
The experiment in a line: Agonist activity at human LXRbeta receptor after 1 hr by HTRF cofactor recruitment assay. Format: functional. The method in brief:
(§1)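 Cofactor recruitment was read by HTRF. Buffer was 50 mM Tris pH 7.5 with 50 mM KCl, 1 mM EDTA, 0.1% BSA and 1 mM DTT. Mixtures were shaken for 1 h at room temperature. Values are means of duplicates from a single experiment.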
Background: Time-resolved FRET reads energy transfer from a long-lived donor to a nearby acceptor.

Test [2] concerns the target T1, Oxysterols receptor LXR-beta. Nature of the test: Agonist activity at human LXRbeta receptor transfected in COS7 cells after 16 hrs by reporter transactivation assay relative to GW-3965. Format: functional, cell-based. The settings on record: cos-7. In short, it runs like this: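 COS-7 cells were transfected for 24 h with human LXRb, RXRa and an LXR-response-element luciferase reporter, then exposed to vehicle or compound for 16 h. Luciferase in the lysate was quantified and expressed as percent of the maximum induction given by GW3965. Values come from quadruplicates in a single experiment.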

Test [3] relates to THP-1. The experiment in a line: Induction of ABCA1 gene expression in THP1 cells at 10 uM relative to control. Format: functional, Homo sapiens.
Test [4] relates to HepG2. Nature of the test: Induction of SREBP1c gene expression in HepG2 cells at 10 uM relative to control. Format: functional, Homo sapiens.
Test [5] concerns THP-1. The experiment in a line: Induction of cholesterol efflux in THP1 cells at 10 uM relative to control. Format: functional, Homo sapiens. In short, it runs like this: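 THP-1 cells differentiated to macrophages with 200 nM PMA for 30 h. Labelled with 1,2-3H(N)-cholesterol for 18 h alongside acLDL and 200 nM PMA. Exposed to vehicle or compound for 6 h in serum-free medium with 2 mg/ml BSA, then 18 h more with apoA-I added. Supernatant radioactivity read as fold-induction over vehicle. Mean of triplicates, single experiment.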

In test [6] the test system is HepG2. The experiment in a line: Induction of Lipogenesis in HepG2 cells at 10 uM relative to control. Format: functional, Homo sapiens. In short, it runs like this:
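HepG2 cells pre-treated with vehicle or compound for 24 h, then given [14C]-glycerol and cultured a further 48 h. Cellular triglycerides extracted, separated by TLC and quantified by phosphorimaging. Lipogenesis expressed as fold-induction over vehicle-only control. Mean of triplicate samples, single experiment.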

Test [7] has as its target T2, Oxysterols receptor LXR-alpha (Homo sapiens, UniProt Q13133).
T2 sequence (Q13133 whole entry): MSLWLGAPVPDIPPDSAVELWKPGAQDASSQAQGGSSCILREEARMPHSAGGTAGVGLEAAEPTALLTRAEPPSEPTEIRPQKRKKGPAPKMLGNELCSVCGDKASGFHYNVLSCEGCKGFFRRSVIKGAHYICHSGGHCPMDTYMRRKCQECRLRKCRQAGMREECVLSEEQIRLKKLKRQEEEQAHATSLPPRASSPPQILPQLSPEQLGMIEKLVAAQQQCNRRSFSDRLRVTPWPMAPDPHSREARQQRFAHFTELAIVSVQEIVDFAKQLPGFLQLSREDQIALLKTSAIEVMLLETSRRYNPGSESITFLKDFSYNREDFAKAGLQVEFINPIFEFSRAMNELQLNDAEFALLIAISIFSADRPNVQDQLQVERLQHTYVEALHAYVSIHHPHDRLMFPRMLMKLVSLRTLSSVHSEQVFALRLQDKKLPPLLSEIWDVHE
Nature of the test: Agonist activity at human LXRalpha receptor after 1 hr by HTRF cofactor recruitment assay. Format: functional. In short, it runs like this: as §1

In test [8] the target is T1, Oxysterols receptor LXR-beta. Nature of the test: Agonist activity at human LXRbeta receptor transfected in COS7 cells after 16 hrs by reporter transactivation assay. Format: functional, cell-based, COS-7. The method in brief: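 COS-7 cells were co-transfected for 24 h with human LXRb, RXRa and a luciferase reporter carrying three tandem LXR response elements. Cells were then treated with vehicle or compound for 16 h, and luciferase activity was measured in the lysate. EC50 was calculated from means of quadruplicates in a single experiment.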

Test [9] relates to THP-1. Nature of the test: Induction of cholesterol efflux in THP1 cells. Format: functional, cell-based. The settings on record: Homo sapiens.

The term EC50 denotes the concentration that produces a half-maximal response. Low values mean higher potency in that assay, high ones lower potency in that assay. `CC(C)(C)OC(=O)n1c(-c2ccc(CCCNS(=O)(=O)c3ccccc3)cc2)cc2ccccc21` showed a concentration giving a half-maximal response (EC50) in test [1] of 350 nM.

Take `CC(C)(C)OC(=O)n1c(-c2ccc3c(c2)CC(NS(=O)(=O)c2ccccc2)C3)cc2ccccc21` (centres undefined): the Efficacy in [2] worked out at 43%. In addition, the Ratio stood at 8.4 with THP-1 [3], 3.1 in the test on HepG2 [4], 1.6 with THP-1 [5] and 3.1 in the test with HepG2 [6].

Regarding `CC(C)(C)OC(=O)n1c(-c2ccc(CCc3ccc(-c4ccccn4)s3)cc2)cc2ccccc21`, in test [1], the EC50 is 230 nM.

With `CC(C)(C)OC(=O)n1c(-c2ccc(CNC(=O)c3ccccc3)cc2)cc2ccccc21`, in [1], a half-maximal effect (EC50) was put at 1800 nM.

As to `CC(C)(C)OC(=O)n1c(-c2cccc(CCNS(=O)(=O)c3ccccc3)c2)cc2ccccc21`, a half-maximal effect in test [1] (EC50) was put at 420 nM.

Regarding `CC(C)(C)OC(=O)n1c(-c2ccc(CNS(=O)(=O)c3ccccc3)cc2)cc2ccccc21`, the EC50 in test [1] came out at 220 nM.

As to `CC(C)(C)OC(=O)n1c(-c2ccc(CCCO)cc2)cc2ccccc21`, the midpoint of the response in [1], the EC50, lay at 380 nM.

In the case of `CC(C)(C)OC(=O)n1c(-c2ccc(OCCO)cc2)cc2ccccc21`, a half-maximal effect in [1] (EC50) was put at 420 nM.

As to `CC(C)(C)OC(=O)n1c(-c2ccc(CCCNC(=O)c3ccccc3)cc2)cc2ccccc21`, in test [1], the EC50 turned out to be 360 nM.

In [1], `CC(C)(C)OC(=O)n1c(-c2ccc(CN)cc2)cc2ccccc21` returned an EC50 of 5600 nM.

`CC(C)(C)OC(=O)n1c(-c2ccc(/C=C/C(N)=O)cc2)cc2ccccc21` had an EC50 in [1] of 4900 nM.

In test [1], `CNC(=O)CCc1ccc(-c2cc3ccccc3n2C(=O)OC(C)(C)C)cc1` had a concentration giving a half-maximal response (EC50) of 490 nM.

`CC(C)(C)OC(=O)n1c(-c2ccc(CCC(=O)Nc3ccccc3)cc2)cc2ccccc21`: a half-maximal effect in test [1] (EC50) was put at 1780 nM.

Compound `CC(C)(C)OC(=O)n1c(-c2ccc(CC#N)cc2)cc2ccccc21` came in with a concentration giving a half-maximal response (EC50) in [1] of 300 nM.

The compound `O=C(NCCc1ccc(-c2cc3ccccc3n2C(=O)c2ccccc2)cc1)c1ccccc1` gave an EC50 in test [1] of 1780 nM.

In the case of `CC(C)(C)OC(=O)n1c(-c2ccc(CCNC(=O)c3ccccc3)cc2)cc2ccccc21`, a half-maximal response in test [1] (EC50) required 1750 nM.

As for `CC(C)(C)OC(=O)n1c(-c2ccc(CCNS(=O)(=O)c3ccccc3)cc2)cc2ccccc21`, the midpoint of the response in test [1], the EC50, lay at 120 nM.

In turn, `CC(C)(C)OC(=O)n1c(-c2ccc(NS(=O)(=O)c3ccccc3)cc2)cc2ccccc21` returned an EC50 in [1] of 1320 nM.

Regarding `N#CCCc1ccc(-c2cc3ccccc3n2C(=O)c2ccccc2)cc1`, the EC50 in test [1] is 12 nM; in test [7] it was 220 nM; in test [8], 42 nM; in the test on THP-1 [9] it was 51 nM. This compound showed an Efficacy in test [2] of 39%. Besides, the Ratio in the test with THP-1 [3] is recorded as 10.3; in the test with HepG2 [4] it was 5.3; in the test on THP-1 [5], 1.7; with HepG2 [6], 4.

In the case of `CC(C)(C)OC(=O)n1c(-c2ccc(CCC(N)=O)cc2)cc2ccccc21`, the concentration giving a half-maximal response (EC50) in test [1] came out at 57 nM; in test [7] it was 1110 nM; in test [8], 285 nM; in the test on THP-1 [9], 2400 nM. Besides, the Efficacy in [2] was determined as 70%. Moreover, the Ratio in the test on THP-1 [3] was determined as 5.7; with HepG2 [4], 4; in the test on THP-1 [5] it was 1.9; in the test with HepG2 [6], 2.7.

In test [1], `CC(C)CNC(=O)CCc1ccc(-c2cc3ccccc3n2C(=O)OC(C)(C)C)cc1` yielded an EC50 of 1510 nM.

Consider `CC(C)(C)OC(=O)n1c(-c2ccc(CCC#N)cc2)cc2ccccc21`, for which the concentration giving a half-maximal response (EC50) in [1] was 130 nM; in test [7], 1190 nM; in test [8], 576 nM; with THP-1 [9], 2470 nM. Also, the Efficacy in test [2] turned out to be 45%. Besides, the Ratio in the test on THP-1 [3] came out at 6; in the test on HepG2 [4], 2.5; with THP-1 [5] it was 2.2; in the test on HepG2 [6] it was 2.5.

`CC(C)(C)OC(=O)n1c(-c2ccc(CCC(=O)O)cc2)cc2ccccc21`: the EC50 in test [1] worked out at 220 nM; in [7], 1150 nM; in test [8], 4580 nM; with THP-1 [9], 7000 nM. In test [2], the Efficacy came to 76%. For the same compound, the Ratio was 5.5 with THP-1 [3], 1.4 in the test with THP-1 [5] and 1.2 in the test on HepG2 [6].

For `CC(C)(C)OC(=O)n1c(-c2ccc(CCNS(=O)(=O)c3cccs3)cc2)cc2ccccc21`, the concentration for a half-maximal effect (EC50) in test [1] was found to be 58 nM. This lies in the double-digit nanomolar range.

In [2], `O=C(O)Cc1cccc(OCCCN(Cc2cccc(C(F)(F)F)c2Cl)CC(c2ccccc2)c2ccccc2)c1` had an Efficacy of 100%. Further, the Ratio with THP-1 [3] was 10.7; in the test on HepG2 [4], 5.2; in the test on THP-1 [5], 1.8; with HepG2 [6] it was 2.7.
